Activity calls are given as the source filed them. The calls are words filed in the database; no cut-off is given here.

Assay [1] deals with Mycobacterium tuberculosis variant bovis BCG. The assay can be described thus: Inhibition of Mycobacterium bovis BCG salicylate synthase assessed as removal of iron after 15 days by CAS assay. The essentials:
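Same BCG culture in chelated Sauton's with compound, 15 days at 37 °C. Supernatant mixed 1:1 with Universal CAS solution, 10 min room temperature, A630 read; siderophore units = (Ar − As)/Ar × 100, Ar being blank medium with CAS.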

Assay [2] has the same test system. The assay can be described thus: Inhibition of Mycobacterium bovis BCG salicylate synthase assessed as reduction in mycobactin production after 15 days. The essentials: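 M. bovis BCG grown in 7H9, subcultured in chelated Sauton's, diluted 1:1000 into chelated Sauton's with sub-lethal compound concentrations; 15 days at 37 °C. Pelleted cells extracted in ethanol overnight, 0.1 M FeCl3 in ethanol added until colour stable, 1 h room temperature; mycobactins isolated and quantified.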

As to `O=C(O)c1ccc(-c2ccc([N+](=O)[O-])cc2)o1`, the inhibition result in assay [1] is “Dose-dependent effect”. In addition, the inhibition entry in assay [2] was “Active”.

These data come from ChEMBL document CHEMBL4152320, “Discovery and development of novel salicylate synthase (MbtI) furanic inhibitors as antitubercular agents” (Eur J Med Chem, 2018).
